High-throughput results (PubChem)
Kir21 block – Kir2.1 (mouse) channel inhibition | P35561 | HEK293-Kir2.1, FluxOR thallium flux fluorescence; hits give low values | B-score at 10 µM | 310,000 compounds, 0.85% hits;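 active = fluorescence ratio B-score at or below minus 3 SD of library scores, with starting-brightness B-score within 2 SD, cut at about -4.2 in these data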;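 also: channel flux triggered by added potassium and thallium sulfate stimulus; B-score of peak minus minimum fluorescence over baseline after thallium stimulus; more negative B-score means stronger Kir2.1 block with less thallium influx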
RGS4 inh – inhibitors of human RGS4 | HEK293 M3R/RGS4 inducible, Fluo-4 calcium flux; hits give high values; triggered by carbachol at its EC20 | B-score at 10 µM | 310,000 compounds, 0.45% hits | AID 463165;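 active = B-score, a plate-corrected calcium signal, over three deviations above library mean, with baseline fluorescence within five deviations of library mean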;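 also: RGS4 expression induced by doxycycline in cells with stable M3 receptor; B-score is computed from the integrated fluorescence ratio over baseline after carbachol; higher B-score means a larger calcium signal and so more RGS4 inhibition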
Target sequence (P49798 whole entry, looked up): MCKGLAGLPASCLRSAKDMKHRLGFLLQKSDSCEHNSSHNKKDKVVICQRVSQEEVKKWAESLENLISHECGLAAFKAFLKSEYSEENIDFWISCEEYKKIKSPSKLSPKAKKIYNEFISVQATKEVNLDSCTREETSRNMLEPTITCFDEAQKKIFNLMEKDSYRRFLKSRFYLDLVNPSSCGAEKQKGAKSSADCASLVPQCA
MrgX1 PAM – allosterically activates human MrgX1 receptor signaling | 310,000 compounds, 0.63% hits | MrgX1-HEK293, Fluo-4 calcium flux, FDSS; hits give high values | B-score at 10 µM;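 active = plate-corrected calcium response at least 3 library SD above typical, normal starting fluorescence, not activating the receptor alone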;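 also: compound read alongside a low EC10 to EC30 dose of BAM8-22 agonist; peak minus trough fluorescence over baseline measured at the second addition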
Target sequence (Q96LB2 whole entry, looked up): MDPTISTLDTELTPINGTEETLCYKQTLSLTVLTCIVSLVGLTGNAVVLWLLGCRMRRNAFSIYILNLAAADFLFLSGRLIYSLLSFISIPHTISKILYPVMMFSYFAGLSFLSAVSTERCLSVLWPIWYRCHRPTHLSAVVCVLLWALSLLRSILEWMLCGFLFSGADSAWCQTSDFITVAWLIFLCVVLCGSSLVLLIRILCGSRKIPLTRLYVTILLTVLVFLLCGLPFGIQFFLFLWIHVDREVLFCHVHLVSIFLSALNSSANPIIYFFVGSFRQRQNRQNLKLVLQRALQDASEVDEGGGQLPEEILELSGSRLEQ
MrgX1 ag – human MrgX1 receptor agonism, primary screen. Q96LB2. MrgX1-HEK293 cells, Fluo-4 calcium fluorescence, agonist mode; hits give high values. B-score at 10 µM. 310,000 compounds, 0.44% hits;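 active = calcium response B-score plate-corrected fluorescence ratio at least 3 library SD, with starting fluorescence B-score inside 5 SD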
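Assay system: MrgX1-expressing HEK293 cells / Amount: fifteen thousand cells per well / Doses: test compound in the initial addition of three / Timing: cells plated overnight, dye loaded 0.5 h 37 °C, 0.5 h room temperature / Technique: kinetic calcium dye fluorescence, Fluo-4 NW / Control set: positive and negative controls per plate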
MrgX1 antagonist – human MrgX1 receptor antagonism, primary screen. Q96LB2. MRGX1-HEK293 calcium flux, Fluo-4, BAM8-22 antagonism; hits give low values. B-score at 10 µM. 310,000 compounds, 1.3% hits;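 active = calcium-response B-score plate-corrected more than 3 library SD below zero, starting fluorescence within 5 deviations, no agonist response on first addition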;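 also: peak minus trough fluorescence over baseline after final BAM8-22 challenge near maximal dose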
RGS4 pot – RGS4 potentiation or activation | HEK293 M3R/inducible RGS4, carbachol calcium flux Fluo4; hits give low values | 310,000 compounds, 0.92% hits | AID 463111 | B-score at 10 µM;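 active = B-score of the integrated calcium signal more than 4 SD below the library mean, with starting fluorescence not abnormally high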;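 also: negative B-score means reduced calcium response which marks RGS4 activation or potentiation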
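test system = HEK293 cells with stable M3R and inducible RGS4 | schedule = recording 10 s baseline at 1 Hz, 100 s post-agonist | technique = Fluo4-AM (2 µM) calcium-flux fluorescence, kinetic read | measure = Agonist-evoked peak-minus-minimum fluorescence over baseline, integrated ratio, B score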
MrgX1 antag conf – reconfirmed antagonist of human MrgX1 receptor signaling | MrgX1-HEK293, BAM8-22 calcium flux, Fluo-4; hits give low values | shares compounds with MrgX1 antagonist | 2,300 compounds, 19% hits | remaining BAM8-22 calcium response % of control (hits give low values), % at 10 µM;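 active = remaining agonist calcium response no higher than 100% minus 3 SD of agonist-only control wells, with starting fluorescence near control levels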;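 also: agonist BAM8-22 given at a near maximal EC90 to ECmax level; peak minus minimum fluorescence divided by baseline after agonist addition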
HEK293 Ca flux – counter-screen for MrgX1 antagonists: effect in parental HEK293 cells | Fluo-4 calcium fluorescence, FDSS | shares compounds with MrgX1 antagonist | AID 624111 | 4,000 compounds, 2% hits | fluorescence ratio F(max-min)/F0 at 10 µM;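 active = duplicate-averaged calcium fluorescence ratio at least three times the standard deviation of buffer wells, a nonspecific response in parental cells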
HEK293 Ca counter – MrgX1 allosteric activator counter-screen hit in parental HEK293 cells; shares compounds with MrgX1 antagonist; fluorescence ratio F(max-min)/F0 at 10 µM; AID 624114; 4,000 compounds, 0.4% hits; parental HEK293 calcium flux, Fluo-4 fluorescence ratio; hits give high values;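 active = calcium fluorescence ratio, averaged over duplicates, at least 3 SD of the buffer-well ratio, meaning a nonspecific response in receptor-free cells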;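 also: untransfected parental HEK293 lacking MrgX1 used as counterscreen for MrgX1 allosteric activators; fluorescence change taken during the second addition on a kinetic imager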
HEK293 Ca cntr2 – activity in parental HEK293 cells lacking MrgX1 receptor. shares compounds with MrgX1 antagonist. Fluo-4 calcium fluorescence (FDSS); hits give high values. fluorescence ratio F(max-min)/F0 at 10 µM. 4,000 compounds, 8.7% hits. AID 624115;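 active = calcium fluorescence ratio at least three times the spread of buffer wells, meaning a non-specific response in parental cells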
A number is an active result; - = inactive; . = not tested or not shown. An excerpt weighted towards active compounds, which were near 4.1% of everything screened.

SMILES | Kir21 block | RGS4 inh | MrgX1 PAM | MrgX1 ag | MrgX1 antagonist | RGS4 pot | MrgX1 antag conf | HEK293 Ca flux | HEK293 Ca counter | HEK293 Ca cntr2
CC(C)Cc1cc(C(=O)O)n[nH]1 | - | - | - | - | - | - | . | . | . | .
CNCCCOc1cccc(OC(C)C)c1 | - | - | - | - | -7.29 | - | - | - | - | -
CC(Oc1ccc(Cl)cc1Cl)C(=O)Nc1ccc(N2CCN(C)CC2)cc1 (centres undefined) | - | - | - | - | - | - | . | . | . | .
COc1ccc2cc(CCNC(=O)c3ccc(Br)o3)c(=O)[nH]c2c1 | - | - | - | - | -5.3 | - | - | - | - | -
O=C(Nc1ccc(OCc2ccccc2)cc1)c1ccccc1 | - | - | - | - | -9 | - | - | - | - | -
c1ccc(Cn2nnc3ccccc32)cc1 | - | - | - | - | - | - | . | . | . | .
O=C(NNC(=S)Nc1ccccc1)C1CC1 | - | - | - | - | - | - | . | . | . | .
Fc1ccc(CN2CCSCC2)cc1F | - | - | - | - | -4.5 | - | - | - | - | -
Fc1cccc(Cl)c1CNn1cn[nH]c1=S | - | - | - | - | - | - | . | . | . | .
Cc1ccc(CNC(=S)NC2CCC(C(C)(C)C)CC2)cc1 (centres undefined) | - | - | - | - | -6.3 | - | 63% | - | - | -
CC12COC3(C(=O)Nc4cccnc4)CC1CCC32C (centres undefined) | - | - | - | - | - | - | . | . | . | .
COc1cccc(C(O)c2nc3ccccc3n2C(C)C)c1 (centres undefined) | - | - | - | - | -6.3 | - | - | - | - | -
COc1ccccc1C(CC(=O)Nc1ccc(C)c(C)c1)c1ccc(OC(C)C)cc1 (centres undefined) | - | - | - | - | - | - | . | . | . | .
CC1Cc2ccccc2N1C(=O)CSc1nnc(Cn2nnc3ccccc32)n1C (centres undefined) | - | - | - | - | -6.9 | - | - | - | - | -
COC(=O)/C(=C/c1c[nH]c2ccccc12)NC(C)=O | - | - | - | - | - | - | . | . | . | .
Cc1cc(Nc2ccccc2)n(C(=O)c2ccccc2)n1 | - | - | - | - | -6.8 | - | - | - | - | -
C=CCn1c(O)c(CN2CCOCC2)c(C)c(C#N)c1=O | - | - | - | - | -6.4 | - | - | - | - | -
COc1ccc(Cl)cc1-n1c(C)ccc1C | - | - | - | - | -8.4 | - | - | - | - | -
COc1ccccc1OCC(=O)OC/C(O)=C(\C#N)c1nc2ccccc2[nH]1 | - | - | - | - | - | - | . | . | . | .
COc1ccc(OC)c(NC(=O)CN2C(=O)C3(OCCCO3)c3ccccc32)c1 | - | - | - | - | - | - | . | . | . | .
COC(=O)C1=C(CN2CCSCC2)NC(=O)NC1c1cc(C)ccc1C (centres undefined) | - | - | - | - | -5.6 | - | - | - | - | -
Cc1cccc(C(=O)NCC(=O)N2CCN(S(=O)(=O)c3ccccc3)CC2)c1 | - | - | - | - | -4.6 | - | - | - | - | -
CC(=O)c1ccccc1C(=O)N(C)C1CCCN(Cc2ccccc2F)C1 (centres undefined) | - | - | - | - | -4.8 | - | - | - | - | 45
O=C(CCN1CCN(Cc2ccccc2)CC1)Nc1ccc(OCc2ccccc2)cc1 | - | - | - | - | - | - | . | . | . | .
COCC(=O)Nc1nnc(-c2cccs2)s1 | - | - | - | - | - | - | . | . | . | .
SMILES | Kir21 block | RGS4 inh | MrgX1 PAM | MrgX1 ag | MrgX1 antagonist | RGS4 pot | MrgX1 antag conf | HEK293 Ca flux | HEK293 Ca counter | HEK293 Ca cntr2
O=C(CN1C2CCC1CC(NC(=O)NC1CCCCC1)C2)NC1CC1 (centres undefined) | - | - | - | - | -5.5 | - | - | - | - | -
CCOc1ccc(NC(=O)N2CCC(n3nnc4ccccc43)CC2)cc1 | - | - | - | - | - | - | . | . | . | .
COc1ccc2c(c1)CC/C2=N\NC(=O)c1ccccc1 | - | - | - | - | -18 | - | - | - | - | -
O=C(c1ccccc1)N1CCN(Cc2ccccc2)CC1 | - | - | - | - | - | - | . | . | . | .
O=C(CSc1nccn1-c1ccccc1)Nc1ccc2c(c1)OCO2 | - | - | - | - | - | - | . | . | . | .
O=C(/C(=C(\O)c1ccccc1)c1ncc[nH]1)c1ccccc1 | - | - | - | - | -9.7 | - | - | - | - | -
CC(C)Oc1ccc(C(=O)Nc2nnc(SCC(=O)N3CCOCC3)s2)cc1 | - | - | - | - | -4.9 | - | - | - | - | -
CCOC(=O)[C@@H]1[C@H]2COc3cc(OC)ccc3[C@@H]2N2C(=O)N(c3ccc(Br)cc3)C(=O)[C@@]12C | - | - | - | - | - | - | . | . | . | .
CSc1ccc(CN(C)C(=O)c2cc3ccccc3o2)cc1 | - | - | - | - | - | - | . | . | . | .
CCN1C=C(Cc2ccc(F)cc2)C2=C(C1)C(c1ccc(F)cc1)C(C#N)=C(N)O2 (centres undefined) | - | - | - | - | - | - | . | . | . | .
O=C(Nc1ccccc1)c1ccc(-c2ccccc2Cl)o1 | - | - | - | - | - | - | . | . | . | .
COc1cccc(NC(=O)C(=S)NC2CCCCC2)c1 | - | - | - | - | - | - | . | . | . | .
CC(C)CCNC(=O)c1cc(-c2ccncc2)nc2ccc(S(=O)(=O)N3CCOCC3)cc12 | - | - | - | - | -8.3 | - | - | - | - | -
COc1ccc(C2=NS(=O)(=O)N(C)C(C(=O)N3C(C)CCCC3C)=C2)cc1 (centres undefined) | - | - | - | - | - | - | . | . | . | .
COc1cc(NC(=S)N2CCCCC2C)c(OC)cc1Cl (centres undefined) | - | - | - | - | -6.5 | - | - | - | - | -
COc1ccc(CN2C(=O)c3cccnc3C2Nc2ccc(C)cc2)cc1 (centres undefined) | - | - | - | - | - | - | . | . | . | .
COc1cc(Oc2ccccc2)nc(N)n1 | - | - | - | - | - | - | . | . | . | .
Cc1ccc(C(=O)N/C(=C\c2ccccc2F)c2nc(=S)[nH][nH]2)cc1 | - | - | - | - | - | - | . | . | . | .
COc1ccc(NC(=O)CCNS(=O)(=O)c2ccc3[nH]c(=O)oc3c2)cc1Cl | - | - | - | - | - | - | . | . | . | .
C=C(C)C(=O)Nc1cccc(C2=NOC3(C2)C[C@@H](C(N)=O)N(C(=O)/C(C)=C/C)C3)c1 (some centres undefined) | - | - | - | - | - | - | . | . | . | .
